According to ChEMBL document CHEMBL4229432, “Synthesis and biological properties of aryl methyl sulfones” (Bioorg Med Chem, 2018):

Legend:
[1] = molecular target: T1, Prostaglandin G/H synthase 1 (Ovis aries, UniProt P05979); assay: Inhibition of ovine COX1 assessed as reduction in PGH2 production by enzyme immunoassay
T1 sequence (P05979 whole entry): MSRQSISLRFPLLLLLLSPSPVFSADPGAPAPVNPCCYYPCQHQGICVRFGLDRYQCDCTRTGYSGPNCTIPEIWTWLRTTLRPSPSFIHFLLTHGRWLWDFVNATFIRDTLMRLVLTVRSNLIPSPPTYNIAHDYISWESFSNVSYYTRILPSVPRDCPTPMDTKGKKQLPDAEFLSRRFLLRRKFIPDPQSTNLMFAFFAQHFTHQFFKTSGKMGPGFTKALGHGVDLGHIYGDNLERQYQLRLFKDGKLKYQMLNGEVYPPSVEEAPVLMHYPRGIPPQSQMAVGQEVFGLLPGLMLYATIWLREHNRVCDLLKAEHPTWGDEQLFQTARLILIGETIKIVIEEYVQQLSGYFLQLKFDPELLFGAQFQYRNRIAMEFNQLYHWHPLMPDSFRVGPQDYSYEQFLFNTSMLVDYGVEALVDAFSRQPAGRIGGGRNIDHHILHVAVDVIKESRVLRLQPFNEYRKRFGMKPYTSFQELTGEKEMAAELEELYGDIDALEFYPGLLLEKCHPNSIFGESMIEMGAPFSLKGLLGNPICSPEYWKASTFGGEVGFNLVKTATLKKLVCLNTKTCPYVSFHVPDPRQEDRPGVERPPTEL

Rattus norvegicus [2] = assay: Toxicity in Sprague-Dawley rat at 70 mg/kg, po; type: organism-based; conditions: in vivo
Rattus norvegicus [3] = assay: Antiinflammatory activity in Sprague-Dawley rat assessed as inhibition of carrageenan-induced paw edema at 70 mg/kg, po pretreated for 1 hr followed by carrageenan challenge and measured after 3 hrs by plethysmometer relative to control; type: functional
Procedure, shortened: (§1)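 Modified Winter's method in young adult male Sprague-Dawley rats (160-200 g, groups of six), starved 24 h. Oral dose given 1 h before subplantar injection of 0.1 mL 1% carrageenan in sterile pyrogen-free 0.9% NaCl. Paw volume measured by water displacement plethysmometry before and at 3 and 4 h. % inhibition vs controls; mean ± S.E.M.; unpaired one-tailed Student's t-test.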

Rattus norvegicus [4] = assay: Antiinflammatory activity in Sprague-Dawley rat assessed as inhibition of carrageenan-induced paw edema at 70 mg/kg, po pretreated for 1 hr followed by carrageenan challenge and measured after 4 hrs by plethysmometer relative to control; type: functional; procedure, shortened: as §1
Mus musculus [5] = assay: Analgesic activity in CD1 mouse assessed as inhibition of acetic acid-induced writhings at 10 mg/kg, po pretreated for 30 mins followed by acetic acid challenge for 5 mins and measured for 30 mins relative to control; type: functional
Procedure, shortened: (§2)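 Male Swiss CD1 mice, 4-5 weeks, 25 ± 5 g, acclimatized one week. Dose adjusted to body weight and given orally by feeding needle 30 min before i.p. acetic acid (25 mg/kg; 0.25 mL/25 g). NaCl solution served as control. […] Mean ± S.E.M., at least four mice; one-way ANOVA with Student-Newman-Keuls.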

Mus musculus [6] = assay: Analgesic activity in CD1 mouse assessed as inhibition of acetic acid-induced writhings at 20 mg/kg, po pretreated for 30 mins followed by acetic acid challenge for 5 mins and measured for 30 mins relative to control; type: functional; procedure, shortened: as §2
Mus musculus [7] = assay: Analgesic activity in CD1 mouse assessed as inhibition of acetic acid-induced writhings at 70 mg/kg, po pretreated for 30 mins followed by acetic acid challenge for 5 mins and measured for 30 mins relative to control; type: functional; procedure, shortened: as §2
Mus musculus [8] = assay: Analgesic activity in CD1 mouse assessed as inhibition of acetic acid-induced writhings at 70 mg/kg, po pretreated for 30 mins followed by acetic acid challenge; type: functional, organism-based; conditions: TDE = time-dependent effect; procedure, shortened: as §2
Rattus norvegicus [9] = assay: Ulcerogenicity in Sprague-Dawley rat assessed as gastric lessions at 70 mg/kg, po measured after 4 hrs; type: toxicity, organism-based; conditions: in vivo
Procedure, shortened: (§3)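 Male Sprague-Dawley rats, 180 ± 20 g, acclimatized one week, 3 per group. Oral dosing by feeding needle, adjusted to body weight; saline and carboxymethylcellulose served as controls. Killed 4 h after dosing; stomach opened along the greater curvature, rinsed with saline, and lesions scored under a magnifying glass.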

HT-29 = assay: Growth inhibition of human HT-29 cells by MTT assay; type: cell-based
Rattus norvegicus [10] = assay: Ulcerogenicity in Sprague-Dawley rat assessed as hyperemia at 70 mg/kg, po measured after 4 hrs; type: toxicity, organism-based; conditions: in vivo; procedure, shortened: as §3

Row | IC50 [1] | IC50 (HT-29) | Compound | Activity (Rattus norvegicus [2]) | inhibition in vivo at 70 mg/kg (Rattus norvegicus [3]) | inhibition in vivo at 70 mg/kg (Rattus norvegicus [4]) | inhibition in vivo at 10 mg/kg (Mus musculus [5]) | inhibition in vivo at 20 mg/kg (Mus musculus [6]) | inhibition in vivo at 70 mg/kg (Mus musculus [7]) | inhibition (Mus musculus [8]) | Activity (Rattus norvegicus [9]) | Activity (Rattus norvegicus [10])
1 | 6230 nM |  | CN1c2ccccc2Sc2ccc(CC(=O)O)cc21 [METIAZINIC ACID] |  |  |  |  |  |  |  |  | 
2 | 1360 nM |  | CN1c2ccccc2Sc2ccc(S(C)(=O)=O)cc21 | Non-Toxic |  |  |  |  |  |  |  | 
3 | 7020 nM |  | CC(C)Cc1ccc(S(C)(=O)=O)cc1 | Non-Toxic | 9.6% | 9.5% |  |  |  |  |  | 
4 | 180 nM | > 200000 nM | CS(=O)(=O)c1ccc(C(=O)c2ccoc2)cc1 | Non-Toxic | 27.6% | 25.9% | 45.9% | 50.5% | 64.9% | Tde | Non-Toxic | 
5 | 40 nM | > 200000 nM | COc1ccc2cc(S(C)(=O)=O)ccc2c1 | Non-Toxic | 29.4% | 34.6% | 49.3% | 56.2% | 60.1% | Tde | Non-Toxic | Toxic
6 | 390 nM | > 200000 nM | COc1ccc2c(c1)c(S(C)(=O)=O)c(C)n2C(=O)c1ccc(Cl)cc1 | Non-Toxic | 29.9% | 32.5% |  |  |  |  |  | 
7 |  |  | CC(C)Cc1ccc(C(C)C(=O)O)cc1 (configuration not stated) [IBUPROFEN] |  |  | 23.9% | 48% | 53% | 66.7% |  |  | 
8 | 4890 nM |  | CS(=O)(=O)c1cccc(Oc2ccccc2)c1 | Non-Toxic | 27.8% | 25.4% |  |  |  |  |  | 
9 | 2730 nM |  | CC(C(=O)O)c1cccc(Oc2ccccc2)c1 (configuration not stated) [FENOPROFEN] |  |  |  |  |  |  |  |  | 
10 | 5290 nM |  | CS(=O)(=O)c1ccc(C(=O)c2ccc(Cl)cc2)cc1 | Non-Toxic | 14.9% | 18.9% |  |  |  |  |  | 
11 | 110 nM |  | CC(C(=O)O)c1cccc(C(=O)c2ccccc2)c1 (configuration not stated) [KETOPROFEN] |  |  |  |  |  |  |  |  | 
